Assay [1] relates to Mus musculus. In words: Change in plasma glucose levels measured in genetically altered obese diabetic mice(db/db) at 100 mg/kg at 3 hr postdose. It is filed as functional.
Assay [2] relates to Mus musculus. The assay is described as follows: Change in plasma glucose levels measured in genetically altered obese diabetic mice(db/db) at 100 mg/kg at 24 hr postdose. Type of assay: functional.
Assay [3] concerns Mus musculus. The assay is described as follows: Mean body weight measured in genetically altered obese diabetic mice(db/db) at 100 mg/kg at 0 hr postdose. It is filed as functional. In a few lines:
(§1)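 Obese diabetic C57BL/KS-db/db mice, single dose at t = 0, n = 8 per group (n = 5 for parent compound). Body weight recorded per mouse at 0 and 24 h; food intake reported as g/mouse/day. Vehicle used as negative control, metformin as positive control.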

The test system of assay [4] is 3T3-L1. In words: In vitro glucose transport activity in 3T3-LI adipocytes at 10 uM concentration. It is filed as functional, Mus musculus. Put shortly:
(§2)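 Differentiated 3T3-L1 adipocytes, no added insulin, treated in triplicate for 18 h with compound at 3, 10 or 30 µM. Glucose transport expressed as % (relative to untreated); values are means of triplicate runs, significance by one-tailed independent Student's t-test.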

The subject of assay [5] is Mus musculus. In words: Mean body weight measured in genetically altered obese diabetic mice(db/db) at 100 mg/kg at 24 hr postdose. Type of assay: functional. Put shortly: as §1
The subject of assay [6] is 3T3-L1. In words: In vitro glucose transport activity in 3T3-LI adipocytes at 30 uM concentration. Type of assay: functional, Mus musculus. In a few lines: as §2
The subject of assay [7] is 3T3-L1. In words: In vitro glucose transport activity in 3T3-LI adipocytes at 3 uM concentration. It is filed as functional, Mus musculus. In a few lines: as §2
Assay [8] relates to Mus musculus. In words: Food intake measured in genetically altered obese diabetic mice(db/db) at 100 mg/kg dose. Type of assay: functional. In a few lines:
as §1

For `C[n+]1c2ccc(F)cc2cc2[nH]c3ccccc3c21.[Cl-]`, the values for the Change in the assay on Mus musculus [1] and in the assay with Mus musculus [2] were -42.5% and -34.5%, respectively. In addition, the figures for the Mean body weight in the assay on Mus musculus [3] and in the assay with Mus musculus [5] were 43.8 g mouse-1 and 41.9 g mouse-1, respectively. Moreover, the Glucose transport in the assay with 3T3-L1 [4] amounted to 360%; with 3T3-L1 [6], 443%; in the assay on 3T3-L1 [7] it was 253%. This compound gave a Food intake in the assay with Mus musculus [8] of 0.5 g mouse-1 day-1.
As to `C[n+]1c2c(c(Sc3ccc(Cl)cc3)c3ccccc31)Cc1ccccc1-2.O=S(=O)([O-])C(F)(F)F`, the values for the Glucose transport in the assay on 3T3-L1 [4], in the assay on 3T3-L1 [6] and with 3T3-L1 [7] were 110%, 122% and 108%, respectively.
As to `C[n+]1c2ccccc2cc2[nH]c3cc(Cl)c(Br)cc3c21.[Cl-]`, the Change in the assay on Mus musculus [1] was -33%; in the assay with Mus musculus [2], -18.9%. Moreover, the results for the Mean body weight in the assay on Mus musculus [3] and in the assay on Mus musculus [5] were 45.5 g mouse-1 and 44.6 g mouse-1, respectively. Besides, the Glucose transport with 3T3-L1 [4] turned out to be 127%; in the assay with 3T3-L1 [6], 0.1%; in the assay with 3T3-L1 [7], 104%. Besides, the Food intake in the assay on Mus musculus [8] amounted to 2.8 g mouse-1 day-1.
`C[n+]1c2ccc(F)cc2c(Oc2ccccc2)c2[nH]c3ccccc3c21.[Cl-]`: the Change in the assay with Mus musculus [1] was -11.8%; in the assay with Mus musculus [2] it was -7.5%. Also, the results for the Mean body weight with Mus musculus [3] and in the assay with Mus musculus [5] were 46.6 g mouse-1 and 45.2 g mouse-1, respectively. Besides, the Glucose transport in the assay on 3T3-L1 [4] is 207%; in the assay with 3T3-L1 [6], 0.39%; in the assay with 3T3-L1 [7] it was 140%. This compound displayed a Food intake in the assay on Mus musculus [8] of 1.6 g mouse-1 day-1.
For the compound `C[n+]1c2ccccc2cc2[n-]c3ccccc3c21.Cl` [CRYPTOLEPINE HYDROCHLORIDE], the Change is on record as -16.4% with Mus musculus [1] and -43.1% in the assay on Mus musculus [2]. Besides, the Mean body weight in the assay with Mus musculus [3] worked out at 41 g mouse-1; in the assay with Mus musculus [5], 39.8 g mouse-1. Besides, the Glucose transport with 3T3-L1 [4] was determined as 305%; with 3T3-L1 [6], 359%; in the assay with 3T3-L1 [7], 148%. Besides, the Food intake in the assay with Mus musculus [8] is reported as 0.9 g mouse-1 day-1.
On to `C[n+]1c2ccccc2c(Sc2ccc(Cl)cc2)c2oc3ccccc3c21.O=S(=O)([O-])C(F)(F)F`, for which the Glucose transport in the assay on 3T3-L1 [4] is on record as 142%; with 3T3-L1 [6], 141%; with 3T3-L1 [7] it was 118%.
`C[n+]1c2ccccc2c(I)c2[nH]c3c(F)cccc3c21.[Cl-]`: the results for the Change in the assay with Mus musculus [1] and with Mus musculus [2] were 19.9% and -32.9%, respectively. Moreover, the figures for the Mean body weight with Mus musculus [3] and in the assay with Mus musculus [5] were 43.4 g mouse-1 and 41.4 g mouse-1, respectively. The Glucose transport is reported as 255% in the assay with 3T3-L1 [4], 0.1% with 3T3-L1 [6] and 129% with 3T3-L1 [7]. Besides, in the assay on Mus musculus [8], the Food intake turned out to be 0.7 g mouse-1 day-1.
With `C[n+]1c2c(c(Cl)c3ccccc31)Cc1ccccc1-2.O=S(=O)([O-])C(F)(F)F`, the Glucose transport with 3T3-L1 [4] stood at 119%; in the assay with 3T3-L1 [6], 297%; in the assay on 3T3-L1 [7] it was 125%.
As for `Fc1ccc(C[n+]2c3ccccc3cc3[nH]c4ccccc4c32)cc1.[Cl-]`, the Change in the assay with Mus musculus [1] is given as -36.3%; with Mus musculus [2] it was -9.7%. In addition, the Mean body weight in the assay with Mus musculus [3] was found to be 40.2 g mouse-1; with Mus musculus [5], 39 g mouse-1. Moreover, the Glucose transport in the assay on 3T3-L1 [4] was found to be 248%; in the assay on 3T3-L1 [6] it was 323%; in the assay with 3T3-L1 [7], 168%. The compound further gave a Food intake with Mus musculus [8] of 3.1 g mouse-1 day-1.
In the case of `COc1cccc2cc3[nH]c4ccccc4c3[n+](C)c12.[Cl-]`, the results for the Change in the assay with Mus musculus [1] and in the assay on Mus musculus [2] were -8.3% and -58.3%, respectively. The values for the Mean body weight in the assay with Mus musculus [3] and in the assay on Mus musculus [5] were 38.4 g mouse-1 and 37.1 g mouse-1, respectively. Also, the Glucose transport with 3T3-L1 [4] was found to be 486%; in the assay with 3T3-L1 [6], 543%; in the assay with 3T3-L1 [7], 237%. The Food intake in the assay with Mus musculus [8] was 2 g mouse-1 day-1.
`C[n+]1c2ccccc2c(Cl)c2[nH]c3ccccc3c21.[Cl-]`: the Glucose transport with 3T3-L1 [4] is listed as 101%; in the assay with 3T3-L1 [6], 0.33%; in the assay with 3T3-L1 [7], 107%.
Regarding `C[n+]1c2ccc(F)cc2c(-c2ccccc2)c2[nH]c3ccccc3c21.[Cl-]`, the values for the Change in the assay on Mus musculus [1] and in the assay on Mus musculus [2] were -11.2% and -4.9%, respectively. Besides, the values for the Mean body weight in the assay on Mus musculus [3] and in the assay on Mus musculus [5] were 40.5 g mouse-1 and 40.4 g mouse-1, respectively. Moreover, the Glucose transport with 3T3-L1 [4] was determined as 215%; in the assay on 3T3-L1 [6], 116%; in the assay on 3T3-L1 [7] it was 281%. In the assay on Mus musculus [8], this compound registered a Food intake of 5.1 g mouse-1 day-1.
On to `C[n+]1c2ccccc2c(Cl)c2oc3ccccc3c21.O=S(=O)([O-])C(F)(F)F`, for which the Change with Mus musculus [1] is on record as -17.9%; in the assay on Mus musculus [2], -20.8%. Besides, the Mean body weight is given as 40.6 g mouse-1 in the assay on Mus musculus [3] and 41.1 g mouse-1 in the assay on Mus musculus [5]. Further, the results for the Glucose transport in the assay on 3T3-L1 [4], in the assay on 3T3-L1 [6] and in the assay with 3T3-L1 [7] were 114%, 107% and 119%, respectively. The same compound displayed a Food intake with Mus musculus [8] of 4.9 g mouse-1 day-1.
Turning to `C[n+]1c2ccccc2c(I)c2[nH]c3ccc(F)cc3c21.[Cl-]`, the Change in the assay on Mus musculus [1] is reported as -33.1%; with Mus musculus [2], -13.2%. The Mean body weight with Mus musculus [3] is reported as 42.2 g mouse-1; with Mus musculus [5], 41.8 g mouse-1. The Glucose transport is 117% in the assay on 3T3-L1 [4], 0.92% in the assay on 3T3-L1 [6] and 115% in the assay with 3T3-L1 [7]. For the same compound, in the assay with Mus musculus [8], the Food intake is 2.7 g mouse-1 day-1.
As for `C[n+]1c2ccccc2c(Cl)c2[nH]c3cc(F)ccc3c21.[Cl-]`, the Glucose transport is on record as 159% with 3T3-L1 [4], 6% in the assay with 3T3-L1 [6] and 107% with 3T3-L1 [7].
Turning to `C[n+]1c2ccccc2cc2[nH]c3ccccc3c21.[I-]` [CRYPTOLEPTINE IODIDE], the Glucose transport with 3T3-L1 [4] is reported as 163%; in the assay on 3T3-L1 [6], 287%; in the assay on 3T3-L1 [7], 134%.
Turning to `C[n+]1c2ccc(F)cc2c(Sc2ccc(Cl)cc2)c2[nH]c3ccccc3c21.[Cl-]`, the Glucose transport in the assay with 3T3-L1 [4] came to 154%; in the assay with 3T3-L1 [6] it was 13%; with 3T3-L1 [7] it was 128%.
Regarding `[Cl-].c1ccc(C[n+]2c3ccccc3cc3[nH]c4ccccc4c32)cc1`, the Change with Mus musculus [1] is -15%; in the assay on Mus musculus [2], -20%. Also, the Mean body weight in the assay on Mus musculus [3] is on record as 39.3 g mouse-1; in the assay on Mus musculus [5], 38.9 g mouse-1. Further, the Glucose transport in the assay on 3T3-L1 [4] is recorded as 781%; with 3T3-L1 [6], 161%; in the assay on 3T3-L1 [7], 611%. Further, the Food intake in the assay with Mus musculus [8] turned out to be 5.1 g mouse-1 day-1.
`C[n+]1c2ccccc2c(Cl)c2[nH]c3ccc(-c4ccccc4)cc3c21.[Cl-]`: the results for the Glucose transport with 3T3-L1 [4], in the assay on 3T3-L1 [6] and in the assay with 3T3-L1 [7] were 190%, 16% and 122%, respectively.
Regarding `COC(=O)c1c2ccccc2[n+](C)c2c3ccccc3n(C)c12.[I-]`, the figures for the Glucose transport in the assay on 3T3-L1 [4], with 3T3-L1 [6] and with 3T3-L1 [7] were 207%, 260% and 155%, respectively.
The corresponding values for `C[n+]1c2ccccc2c(Cl)c2sc3ccccc3c21.O=S(=O)([O-])C(F)(F)F` are 100%, 110% and 96%.
With `C[n+]1c2ccc(F)cc2c(Cl)c2[nH]c3ccccc3c21.[Cl-]`, the Glucose transport stood at 224% in the assay on 3T3-L1 [4], 3.3% in the assay with 3T3-L1 [6] and 142% in the assay on 3T3-L1 [7].
Regarding `COC(=O)c1c2ccccc2[n+](C)c2c1[nH]c1ccccc12.[I-]`, the Glucose transport in the assay on 3T3-L1 [4] stood at 159%; in the assay with 3T3-L1 [6], 371%; in the assay with 3T3-L1 [7], 63%.
The corresponding values for `C[n+]1c2ccccc2c(Cl)c2[nH]c3cccc(F)c3c21.[Cl-]` are 457%, 6.4% and 143%.
Consider `C[n+]1c2ccc(Cl)cc2c(Cl)c2[nH]c3ccccc3c21.[Cl-]`, for which the Glucose transport turned out to be 138% in the assay on 3T3-L1 [4], 215% in the assay on 3T3-L1 [6] and 108% in the assay on 3T3-L1 [7].
Consider `C[n+]1c2ccc(F)cc2c(Nc2ccccc2)c2[nH]c3ccccc3c21.[Cl-]`, for which the Change with Mus musculus [1] is listed as -10.5%; in the assay on Mus musculus [2] it was -10.7%. For the same compound, the Mean body weight with Mus musculus [3] is on record as 44.8 g mouse-1; in the assay with Mus musculus [5] it was 44.2 g mouse-1. The Glucose transport with 3T3-L1 [4] came to 208%; in the assay with 3T3-L1 [6] it was 0.9%; in the assay with 3T3-L1 [7], 325%. The Food intake in the assay with Mus musculus [8] was found to be 3.2 g mouse-1 day-1.
For `C[n+]1c2cccc(Cl)c2c(Cl)c2[nH]c3ccccc3c21.[Cl-]`, the figures for the Glucose transport in the assay with 3T3-L1 [4], in the assay on 3T3-L1 [6] and in the assay on 3T3-L1 [7] were 282%, 352% and 120%, respectively.

The values above are taken from ChEMBL document CHEMBL1131580, “Antihyperglycemic activities of cryptolepine analogues: an ethnobotanical lead structure isolated from Cryptolepis sanguinolenta” (1998).
